Screens: PubChem, several laboratories
NTR1 agonist = agonists of human NTR1, primary screen, imaging, U2OS cells, beta-arrestin-GFP, high content | Neurotensin receptor type 1 (Homo sapiens), P30989 | NTR1-U2OS beta-arrestin-GFP spot imaging, agonist mode | activation, % at 20 µM | hit rate 0.17% among 330,000;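 active = activation at or above 40% of the spot to cytoplasm intensity ratio, with at least 20 cells analyzed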;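 also: 0% = DMSO without peptide and 100% = 100 nM NTR1 peptide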
MC4R antagonist = MC4R antagonists of cAMP signaling, primary screen, cell-based, TR-FRET, antagonist arm of biased-ligand search; Melanocortin receptor 4 (Homo sapiens), P32245; MC4R-expressing cells, MTII-stimulated cAMP, LANCE TR-FRET; inhibition, % at 6.5 µM; hit rate 0.48% among 360,000;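 active = inhibition above its plate's cutoff, the mean of tested wells on that plate plus 3 SD, cut at about 29% in these data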;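 also: 0% = Melanotan II alone and 100% = Melanotan II plus saturating MCL0020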
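Assay system: human MC4R-expressing U2OS cells; reagent: Melanotan II stimulation of cells; dosing: 6.5 µM single dose; timing: compound 30 min, challenge 1 h, detection 1 h; signal: TR-FRET cAMP assay; replicates: one well per compound, no replicates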
MC4R ag barr = MC4R agonists recruiting beta-arrestin, primary screen, cell-based, luminescence, agonist arm of biased-ligand search; activation, % at 8.9 µM; hit rate 0.98% among 360,000; U2OS MC4R beta-arrestin complementation; percent of melanotan II response, DMSO zero; AID 540308, 2011; Melanocortin receptor 4 (Homo sapiens), P32245;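 active = activation above a per-plate cutoff, the mean activation of sample wells on that plate plus 3 SD, cut at about 8% in these data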
NOD2-RIPK2 inh = NOD2-RIPK2 binding disruptors in cells, primary screen, fluorescence, CHO cells, BLA complementation. Receptor-interacting serine/threonine-protein kinase 2 (Homo sapiens), O43353. CCF4 ratio. inhibition, % at 4.98 µM. hit rate 0.38% among 360,000; in the data active = inhibition above about 21%;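 also: 0% = vehicle only and 100% = reference blocker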
TLR4 MyD88 comp = inhibitors of TLR4-MyD88 association in cells, primary screen, cell-based, HeLa CL3-4, BLA complementation, FRET ratio. HeLa CL3-4 TLR4/MyD88 BLA complementation. inhibition, % at 8.4 µM. hit rate 0.18% among 200,000; in the data active = inhibition above about 25%;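 also: 0% = vehicle and 100% = reference inhibitor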
Target sequence (O00206 whole entry, looked up): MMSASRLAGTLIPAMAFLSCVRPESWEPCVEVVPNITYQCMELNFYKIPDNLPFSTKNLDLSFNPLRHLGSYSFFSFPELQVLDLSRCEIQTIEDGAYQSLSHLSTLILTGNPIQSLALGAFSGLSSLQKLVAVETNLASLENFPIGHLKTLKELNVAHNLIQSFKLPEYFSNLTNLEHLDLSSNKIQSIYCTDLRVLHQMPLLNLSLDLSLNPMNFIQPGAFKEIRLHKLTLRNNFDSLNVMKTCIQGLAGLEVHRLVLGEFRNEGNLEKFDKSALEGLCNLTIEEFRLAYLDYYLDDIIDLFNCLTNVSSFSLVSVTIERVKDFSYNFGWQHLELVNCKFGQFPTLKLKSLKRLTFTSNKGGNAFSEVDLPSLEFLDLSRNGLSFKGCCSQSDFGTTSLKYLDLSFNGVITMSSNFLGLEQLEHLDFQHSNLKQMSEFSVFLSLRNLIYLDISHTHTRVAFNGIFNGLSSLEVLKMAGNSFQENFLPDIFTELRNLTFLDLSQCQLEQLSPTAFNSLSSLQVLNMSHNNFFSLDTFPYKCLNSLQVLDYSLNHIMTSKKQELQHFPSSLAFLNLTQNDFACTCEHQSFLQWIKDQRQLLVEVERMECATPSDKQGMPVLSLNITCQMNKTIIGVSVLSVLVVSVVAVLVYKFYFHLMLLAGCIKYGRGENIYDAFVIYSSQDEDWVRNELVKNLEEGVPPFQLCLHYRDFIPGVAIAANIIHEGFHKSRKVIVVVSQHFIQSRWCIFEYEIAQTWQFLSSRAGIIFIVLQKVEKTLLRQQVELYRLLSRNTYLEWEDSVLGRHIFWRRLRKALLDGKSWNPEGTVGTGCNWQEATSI
Target sequence (Q99836 whole entry, looked up): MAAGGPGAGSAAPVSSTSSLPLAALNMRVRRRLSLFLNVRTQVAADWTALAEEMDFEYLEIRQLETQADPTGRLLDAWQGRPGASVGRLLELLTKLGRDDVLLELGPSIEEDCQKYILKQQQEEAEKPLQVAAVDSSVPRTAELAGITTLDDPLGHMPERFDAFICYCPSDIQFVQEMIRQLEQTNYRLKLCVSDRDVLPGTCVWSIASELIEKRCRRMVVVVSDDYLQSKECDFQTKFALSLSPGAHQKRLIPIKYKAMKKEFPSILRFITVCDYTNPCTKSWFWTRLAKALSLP
TLR9-MyD88 block = inhibitors of TLR9-MyD88 association in cells, primary screen, cell-based, CHO, BLA complementation, fluorescence; Toll-like receptor 9 (Homo sapiens) + Myeloid differentiation primary response protein …; CCF4 FRET ratio; inhibition, % at 4.98 µM; hit rate 0.21% among 340,000;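 active = inhibition above the mean over all tested compounds plus 3 SD, cut at about 21% in these data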;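 also: 0% = DMSO only wells and 100% = clavulanate BLA inhibitor control wells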
NOD2 RIPK2 conf = NOD2-RIPK2 binding disruptors, retest, confirmation, fluorescence, CHO cells, BLA complementation, triplicate; shares compounds with NOD2-RIPK2 inh; CCF4 FRET; inhibition, % at 4.98 µM; hit rate 70% among 1,200;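 active = mean inhibition across replicates above a set limit taken from the earlier primary screen, cut at about 21% in these data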;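 also: 0% = DMSO-only wells and the high end = clavulanate BLA-blocked wells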
BLA counter = counter-screen for NOD2-RIPK2 interaction inhibitors: BLA reporter | shares compounds with NOD2-RIPK2 inh | CHO BLA reporter, CCF4 FRET ratio, counterscreen | inhibition, % at 4.98 µM | hit rate 57% among 1,200 | AID 624371;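 active = mean inhibition above the low-control mean inhibition plus three low-control SD, cut at about 11% in these data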;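 also: 0% = DMSO only wells and 100% = clavulanate high control wells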
* = called active by the depositor; x = no result shown. Hits are enriched below; roughly 1.9% of the tested compounds scored in any of these assays.

SMILES | NTR1 agonist | MC4R antagonist | MC4R ag barr | NOD2-RIPK2 inh | TLR4 MyD88 comp | TLR9-MyD88 block | NOD2 RIPK2 conf | BLA counter
Fc1cccc(Nc2c3c(nc4ccccc24)CCC3)c1 | 6 | -2 | 0 | 22* | x | -7 | 5 | -1
COc1ccc(C(C[N+](=O)[O-])c2c(-c3ccccc3)cc3ccccn23)cc1OC (stereo not drawn) | 3 | -13 | -1 | 1 | -5 | -58 | x | x
O=C(COc1ccccc1)Nc1nc(-c2cccnc2)cs1 | -1 | 7 | 4 | 1 | x | -5 | x | x
CNc1nc(OCC(F)(F)F)nc(N2CCN(C34CC5CC(CC(C5)C3)C4)CC2)n1 | x | x | x | x | 2 | x | x | x
O=C(Cc1csc(Nc2nc(=S)[nH]c3ccccc23)n1)NCCCN1CCN(c2ccccc2F)CC1 | 8 | 9 | 0 | 47* | 6 | 20 | 46* | 54*
CC1=C(C)CS(=O)N(S(=O)(=O)c2ccc(Cl)cc2)C1 (stereo not drawn) | 1 | -16 | -1 | 37* | 0 | 9 | 29* | 3
CCOC(=O)c1cc(-c2csc(-c3ccc(C(C)(C)C)cc3)n2)on1 | 2 | 14 | 0 | -2 | x | 9 | x | x
C[C@@H]1CN([C@H](C)CO)C(=O)CCCn2nncc2CO[C@H]1CN(C)Cc1cccc(C(F)(F)F)c1 | x | 6 | 0 | -12 | x | -4 | x | x
O=[N+]([O-])c1cc2c(cc1/C=N\NS(=O)(=O)c1ccccc1)OCO2 | -1 | 7 | -2 | 10 | -1 | 10 | x | x
O=C(CSc1cn(CCNC(=O)c2ccc3ccccc3c2)c2ccccc12)NCc1ccco1 | 4 | 10 | 1 | -7 | -1 | 11 | x | x
Cc1ccc(C)c(-c2csc(NC(=O)c3cnccn3)n2)c1 | 3 | 0 | -1 | -4 | -25 | -8 | x | x
N#Cc1c(C(F)(F)F)cc(-c2ccco2)nc1SCc1ccncc1 | 1 | 7 | 1 | 29* | 13 | 18 | -3 | -2
O=c1oc2ccccc2cc1-c1nnc(NCc2ccco2)s1 | -1 | -12 | -2 | 35* | 21 | 14 | 36* | 41*
CCCN1C(=O)S/C(=C/c2ccc(N3CCOCC3)o2)C1=O | -2 | -4 | 0 | 41* | x | 15 | 6 | 5
Cc1cccnc1NC(=O)CNC(=O)c1ccccc1 | -2 | 2 | -1 | -9 | x | -7 | x | x
Nc1ccccc1-c1nnc2n1CCCCC2 | 0 | 5 | -1 | 2 | x | -3 | x | x
N#Cc1ccc2sn(-c3ccccc3)c(=O)c2c1 | x | 2 | -5 | 25* | x | 10 | 50* | 12*
Cc1ccc(NC(=O)CN(C)C(=O)Cc2ccc(Cl)c(Cl)c2)cc1 | 3 | 5 | -1 | -6 | x | -6 | x | x
COc1ccc2o/c(=N\O)c(C(=O)Nc3ccccc3OC)cc2c1 | 13 | -14 | 4 | 2 | -1 | -4 | x | x
S=c1[nH]nc(COc2ccccc2)n1/N=C/c1ccc(Cl)cc1 | 7 | 8 | 1 | -2 | x | -8 | x | x
COc1ccc(-c2cc(C(F)(F)F)nc(S(C)(=O)=O)n2)cc1 | 17 | 4 | -4 | 33* | 15 | 17 | 42* | 2
O=C(OCCN=C1NS(=O)(=O)c2ccccc21)c1ccco1 | -1 | -7 | -2 | 0 | 9 | 4 | x | x
O=C(/C(=C/O)N=Nc1ccccc1)c1ccncc1 | 2 | 0 | 0 | -3 | -14 | 4 | x | x
CCCCCCOC(=O)c1ccc(N)cc1 | 4 | -5 | 4 | 3 | x | -8 | x | x
Cc1[nH]c(=S)c(C#N)c2c1CCCC2 | 0 | 10 | 0 | 27* | -10 | 2 | -9 | -6
SMILES | NTR1 agonist | MC4R antagonist | MC4R ag barr | NOD2-RIPK2 inh | TLR4 MyD88 comp | TLR9-MyD88 block | NOD2 RIPK2 conf | BLA counter
CC(C)(C)c1nc2c(C#N)c(-c3ccc(Cl)cc3)ccn2n1 | 1 | 6 | 2 | 24* | 1 | 2 | 2 | -2
CCOC(=O)CNC(=O)CSc1nc2cccnc2n1Cc1ccccc1 | 0 | 13 | -2 | -2 | -2 | -8 | x | x
C1CCN(C2CCN(c3nc4nonc4nc3N3CCSCC3)CC2)C1 | 0 | 9 | -3 | -7 | -8 | 4 | x | x
CCC(CC)COC(=O)C(C#N)c1nc2ccccc2nc1N1CCN(CC)CC1 (stereo not drawn) | 22 | 8 | 4 | 22* | 3 | -7 | 21* | 15*
OC1=C(O)c2nc3cc(C(F)(F)F)ccc3nc21 | 0 | -40 | -2 | 5 | x | 6 | x | x
Cc1cc(NC(=O)CSc2nnc(-c3ccccc3Cl)o2)no1 | -1 | 4 | -2 | 47* | x | 3 | -3 | -1
O=C(NC1CCCCC1)C(c1ccc(C(F)(F)F)cc1)n1c(=O)c(-c2cc3ccccc3[nH]2)nc2ccccc21 (stereo not drawn) | x | x | x | 41* | x | x | 36* | 66*
COc1ccc(-c2cc(NC(C)=O)c3ncc(-c4ccc(OC)c(OC)c4)n3c2)c(OC)c1 | x | -14 | 6 | 3 | x | x | x | x
COc1ccc(OC)c(C2C(C(=O)c3ccco3)=C(O)C(=O)N2CC2CCCO2)c1 (stereo not drawn) | 1 | 9 | -3 | 21* | x | 7 | 1 | 0
Cc1ccc2c(c1)/C(=C/c1ccc(F)cc1)C(=O)N2 | 15 | -5 | 4 | 4 | x | 2 | x | x
CC(C)(C)CC(C)(C)NC(=S)Nc1ccc2nc(-c3ccccn3)c(-c3ccccn3)nc2c1 | 13 | 4 | 1 | 32* | 19 | 8 | 9 | 8
O=C(CNC(=O)C12CC3CC(CC(C3)C1)C2)NCc1ccccc1 | 1 | 3 | 0 | -2 | x | 0 | x | x
Cc1cc(C)nc(N(C#N)Cc2cccc(Cl)c2)n1 | 1 | -13 | -1 | -3 | 1 | 0 | x | x
COC(=O)CCS(=O)(=O)c1nc(-c2ccccc2)cc(C(F)(F)F)n1 | 23 | 28 | -2 | 44* | 15 | 19 | 59* | 13*
N#CC(=C1C=C(Br)C(=NO)C=C1Cl)c1cccc2ccccc12 | x | -4 | 6 | 41* | x | -1 | 58* | 30*
O=C(Nc1cnccn1)c1csc2ccccc12 | -1 | 16 | 1 | 33* | -3 | -1 | -4 | -3
